From publication PMC10193422 (ACS Omega, 2023)
≈ marks a conversion by molar mass, not a printed value.

What was measured:
C. auris 789 = assay: MIC against drug-resistant C. auris clinical isolate; type: cell-based, Candida auris; conditions: Candidozyma auris, 789, 24 h, read-out: MIC C. aur 789
C. auris 791 = assay: as above; type: cell-based, Candida auris; conditions: Candidozyma auris, 791, 24 h, read-out: MIC C. aur 791
C. auris 887 = assay: as above; type: cell-based, Candida auris; conditions: Candidozyma auris, 887, 24 h, read-out: MIC C. aur 887
C. auris BS12372 = assay: as above; type: cell-based, Candida auris; conditions: Candidozyma auris, BS12372, 24 h, read-out: MIC C. aur BS12372
C. auris D12 = assay: as above; type: cell-based, Candida auris; conditions: Candidozyma auris, D12, 24 h, read-out: MIC C. aur D12
[1] = tested on: Aspergillus fumigatus 7544; assay: MIC, CLSI broth microdilution; type: cell-based; conditions: Aspergillus fumigatus, 7544, 48 h, read-out: MIC A. fum 7544
Summary of the method: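 Mould MIC by CLSI broth microdilution (M27-A3 and M60). The strain comes from a frozen YPD/40% glycerol stock. Test compound is dissolved in DMSO and serially diluted in growth medium. Wells are inoculated and incubated at 35 °C for 48 h. MIC is the first well with ≥50% growth reduction versus the drug-free control.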

[2] = tested on: Cryptococcus neoformans H99; assay: MIC, CLSI broth microdilution; type: cell-based; conditions: H99, 72 h, read-out: MIC C. neo H99
Summary of the method: (§1)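 CLSI broth microdilution (M27-A3 and M60). Strains are kept frozen in YPD with 40% glycerol, passaged twice on Sabouraud dextrose agar at 30 °C, then grown overnight in YPD at 30 °C with shaking. Test compound is dissolved in DMSO, serially diluted in growth medium, inoculated, and incubated at 30 °C. Candida spp. are read at 24 h, C. glabrata at 48 h and C. neoformans at 72 h. MIC is the first well with ≥50% growth reduction versus the drug-free well.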

Candida tropicalis 2718 = assay: MIC, CLSI broth microdilution; type: cell-based; conditions: Candida tropicalis, 2718, 24 h, read-out: MIC C. tro 2718
Summary of the method: as §1

C. auris 888 = assay: MIC against drug-resistant C. auris clinical isolate; type: cell-based, Candida auris; conditions: Candidozyma auris, 888, 24 h, read-out: MIC C. aur 888
Candida albicans SC5314 = assay: MIC, CLSI broth microdilution; type: cell-based; conditions: SC5314, 24 h, read-out: MIC C. alb SC5314
Summary of the method: as §1

[3] = tested on: sterol composition in C. albicans SC5314; assay: Sterol composition analysis by GC-MS; type: cell-based, Candida albicans; conditions: compounds at 0.008 μg/mL, FLC at 8 μg/mL
Candida albicans = conditions: cited from earlier work
Hemolysis assay = type: cell-based; conditions: rabbit, rabbit red blood cell suspension

Row | Compound | MIC (C. auris 789) [µg/mL] | MIC (C. auris 791) [µg/mL] | MIC (C. auris 887) [µg/mL] | MIC (C. auris BS12372) [µg/mL] | MIC (C. auris D12) [µg/mL] | MIC [1] [µg/mL] | MIC [2] [µg/mL] | MIC (Candida tropicalis 2718) [µg/mL] | MIC (C. auris 888) [µg/mL] | MIC (Candida albicans SC5314) [µg/mL] | ergosterol content in treated cells [3] | MIC against Candida albicans (Candida albicans) [µg/mL] | hemolysis at 1 h, 32 μg/mL (Hemolysis assay) [%] | hemolysis at 1 h, 64 μg/mL (Hemolysis assay) [%]
1 | O[C@@](Cn1cnnn1)(c1ccc(F)cc1F)C(F)(F)c1ccc(-c2ccc(OCC(F)(F)F)cc2)cn1 [OTC, oteseconazole] | 2 (≈ 3.79 µM) | 8 (≈ 15.2 µM) | 4 (≈ 7.58 µM) | < 0.0625 | 0.25 (≈ 0.474 µM) | > 64 | < 0.008 | < 0.008 | 8 (≈ 15.2 µM) | < 0.008 |  |  |  | 
2 | OC(Cn1cncn1)(Cn1cncn1)c1ccc(F)cc1F [FLC, fluconazole] | > 64 | > 64 | > 64 | > 64 | > 64 | > 64 | 8 (≈ 26.1 µM) | < 0.125 | > 64 | 0.25 (≈ 0.816 µM) | almost completely depleted |  |  | 
3 | C[C@@H](c1ncncc1F)[C@](O)(Cn1cncn1)c1ccc(F)cc1F [VOC, voriconazole] |  |  |  |  |  | 0.125 (≈ 0.358 µM) | 0.0625 (≈ 0.179 µM) | < 0.008 |  | < 0.008 |  | 0.06 (≈ 0.172 µM) |  | 
4 | C[C@@H]1[C@H](O)[C@@H](C)/C=C/C=C/C=C/C=C/C=C/C=C/C=C/[C@H](O[C@@H]2O[C@H](C)[C@@H](O)[C@H](N)[C@@H]2O)C[C@@H]2O[C@](O)(C[C@@H](O)C[C@@H](O)[C@H](O)CC[C@@H](O)C[C@@H](O)CC(=O)O[C@H]1C)C[C@H](O)[C@H]2C(=O)O [AmB, amphotericin B] |  |  |  |  |  |  |  |  |  |  |  |  | 26.8 | 100
5 | CC[C@@H]([C@H](C)O)n1ncn(-c2ccc(N3CCN(c4ccc(OC[C@@H]5CO[C@@](Cn6cncn6)(c6ccc(F)cc6F)C5)cc4)CC3)cc2)c1=O [POS, posaconazole] |  |  |  |  |  | 0.125 (≈ 0.178 µM) | < 0.008 | < 0.008 |  | < 0.008 |  |  |  | 
